Experimental data taken from ChEMBL document CHEMBL3352177, “C-glycoside mimetics inhibit glioma stem cell proliferation, migration, and invasion” (J Med Chem, 2014).
pIC50, pKi: −log10 of the molar value.

How the values were obtained:
[1] = Antimigratory activity against human Gli4 cells on matrix containing vitronectin after 24 hrs by 2-D migration assay; format: functional, cell-based
Summary of the method: (§1)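 Boyden chamber 2D migration toward serum over 24 h on fibronectin, vitronectin or laminin matrix. Cells in DMEM with 0.1% BSA in the upper compartment with or without compound; 10% FCS medium below. Gli4/Gli7 taken from neurosphere cultures. Migrated cells methanol-fixed, crystal violet stained, counted at ×200. Ki from Hill equation fit; ≥3 independent experiments, each point in quadruplicate.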

[2] = tested on: A-431; assay: Antiproliferative activity against human A431 cells after 48 to 72 hrs by MTT assay; format: functional, cell-based
Summary of the method: (§2)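 MTT assay read 48 and 72 h after compound addition. Cell lines grown in DMEM with 10% heat-inactivated FCS, 2 mM L-glutamine, 1 mM sodium pyruvate; GBM stem cells grown as nonadherent neurospheres. IC50 by Hill equation fit; ≥3 independent experiments, each point repeated six times.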

[3] = Antiproliferative activity against human Caco2 cells after 48 to 72 hrs by MTT assay; format: functional, cell-based; details: Caco-2; summary of the method: as §2
[4] = tested on: MDA-MB-231; assay: Antiproliferative activity against human MDA-MB-231 cells after 48 to 72 hrs by MTT assay; format: functional, cell-based; summary of the method: as §2
[5] = tested on: MDA-MB-435; assay: Antiproliferative activity against human MDA-MB-435 cells after 48 to 72 hrs by MTT assay; format: functional, cell-based; summary of the method: as §2
[6] = Antiproliferative activity against human HuH7 cells after 48 to 72 hrs by MTT assay; format: functional, cell-based; details: Huh-7; summary of the method: as §2
[7] = Antiproliferative activity against mouse B16F10 cells after 48 to 72 hrs by MTT assay; format: functional, cell-based; details: B16-F10; summary of the method: as §2
[8] = tested on: DU-145; assay: Antiproliferative activity against human DU145 cells after 48 to 72 hrs by MTT assay; format: functional, cell-based; summary of the method: as §2
[9] = tested on: C6; assay: Antiproliferative activity against rat C6 cells after 48 to 72 hrs by MTT assay; format: functional, cell-based; summary of the method: as §2
[10] = tested on: SNB-75; assay: Antiproliferative activity against human SNB75 cells after 48 to 72 hrs by MTT assay; format: functional, cell-based; summary of the method: as §2
[11] = Antiproliferative activity against human Gli7 cells after 48 to 72 hrs by MTT assay; format: functional, cell-based; summary of the method: as §2
[12] = Antimigratory activity against human Gli4 cells on matrix containing fibronectin after 24 hrs by 2-D migration assay; format: functional, cell-based; summary of the method: as §1
[13] = Antimigratory activity against human Gli7 cells on matrix containing fibronectin after 24 hrs by 2-D migration assay; format: functional, cell-based; summary of the method: as §1
[14] = tested on: SNB-75; assay: Antimigratory activity against human SNB75 cells on matrix containing fibronectin after 24 hrs by 2-D migration assay; format: functional, cell-based; summary of the method: as §1
[15] = tested on: C6; assay: Antimigratory activity against rat C6 cells on matrix containing fibronectin after 24 hrs by 2-D migration assay; format: functional, cell-based; summary of the method: as §1
[16] = Antimigratory activity against human Gli7 cells on matrix containing vitronectin after 24 hrs by 2-D migration assay; format: functional, cell-based; summary of the method: as §1
[17] = tested on: SNB-75; assay: Antimigratory activity against human SNB75 cells on matrix containing vitronectin after 24 hrs by 2-D migration assay; format: functional, cell-based; summary of the method: as §1
[18] = tested on: C6; assay: Antimigratory activity against rat C6 cells on matrix containing vitronectin after 24 hrs by 2-D migration assay; format: functional, cell-based; summary of the method: as §1
[19] = Antimigratory activity against human Gli4 cells on matrix containing laminin after 24 hrs by 2-D migration assay; format: functional, cell-based; summary of the method: as §1
[20] = Antimigratory activity against human Gli7 cells on matrix containing laminin after 24 hrs by 2-D migration assay; format: functional, cell-based; summary of the method: as §1
[21] = tested on: SNB-75; assay: Antimigratory activity against human SNB75 cells on matrix containing laminin after 24 hrs by 2-D migration assay; format: functional, cell-based; summary of the method: as §1
[22] = tested on: C6; assay: Antimigratory activity against rat C6 cells on matrix containing laminin after 24 hrs by 2-D migration assay; format: functional, cell-based; summary of the method: as §1
[23] = Antiinvasive activity against human Gli4 cells after 48 hrs by matrigel assay; format: functional, cell-based
[24] = Antiinvasive activity against human Gli7 cells after 48 hrs by matrigel assay; format: functional, cell-based
[25] = Cytotoxicity against mouse astrocytes at 100 uM by MTT assay; format: cell-based; details: astrocyte
Summary of the method: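 Primary astrocytes from day-2 newborn mouse cortex, kept 21 days (nonproliferative, GFAP-positive), exposed to compound up to 100 μM; viability by MTT assay.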

[26] = Cytotoxicity against rat cortical neurons at 100 uM using propidium iodide by flow cytometry; details: cortical neurone
[27] = Cytotoxicity against rat cortical neurons at 100 uM by MAP2 immunofluorescence assay; details: cortical neurone
Summary of the method: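 Rat E17 embryonic cortical neurons cultured 17 days, treated 48 h; then 5 μg/mL Hoechst 33342 and 10 μM propidium iodide for 30 min at 37 °C, PBS wash, 4% paraformaldehyde fixation. Fluorescence read on plate reader and by camera imaging; MAP2 immunofluorescence imaged; Triton X-100 (2%) control; mean % PI uptake from three wells per condition.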

[28] = Antiproliferative activity against human Gli4F11 cells after 48 to 72 hrs by MTT assay

pIC50 [2] | pIC50 [4] | pIC50 [5] | pIC50 [8] | SMILES | pKi [1] | pIC50 [3] | pIC50 [6] | pIC50 [7] | pIC50 [9] | pIC50 [10] | pIC50 [11] | pKi [12] | pKi [13] | pKi [14] | pKi [15] | pKi [16] | pKi [17] | pKi [18] | pKi [19] | pKi [20] | also measured
5.87 | 5.01 | 5.33 | < 4.00 | CC1(C)O[C@@H]2[C@H](O1)[C@@H](Nc1cccc3ccccc13)[P@](=O)(c1ccccc1)O[C@@H]2[C@H]1COC(C)(C)O1 | 7.44 | < 4.00 | 5.16 | < 4.00 | 5.24 | 5.47 | 5.63 | 7.51 | 7.80 | 6.91 | 6.90 | 7.38 | 7.00 | 6.52 | 7.66 | 7.00 | pKi [21]: 7.22; pKi [22]: 7.11; pKi [23]: 6.54; pKi [24]: 7.34; Activity [25]: Toxic; Activity [26]: Toxic; Activity [27]: Toxic
< 4.00 | < 4.00 | < 4.00 | < 4.00 | CC[P@@]1(=O)O[C@H]([C@H]2COC(C)(C)O2)[C@@H]2OC(C)(C)O[C@@H]2[C@@H]1O | 6.71 | < 4.00 | < 4.00 | < 4.00 | 5.06 | 5.31 | 5.60 | 7.00 | 7.19 | 7.72 | 7.57 | 6.36 | 7.18 | 7.33 | 6.62 | 5.98 | pKi [21]: 7.57; pKi [22]: 7.60; pIC50 [28]: 5.42
